Measurements published in ChEMBL document CHEMBL1127445, “Structure-activity study of 5-substituted 1-carbobenzoxy-2-iminohydantoins as potential anticonvulsant agents” (J Med Chem, 1994).
Calls of active or inactive are those of the source. The calls are words filed in the database; no cut-off is given here.

Key:
Mus musculus [1] = species on record: Mus musculus; assay: Tested for the ability to protect against maximal electroshock seizure test; format: functional
How it was run: (§1)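 Adult male Swiss Webster mice (20–25 g) received drug ip (10 mL/kg) in normal saline or as a 1% CMC suspension. At least three dose groups of 4–8 mice were used, tested at 0.5 h. Maximal electroshock used a 50 mA current. ED50 is in mg/kg; time of peak effect was not determined; doses went up to 300 mg/kg.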

Mus musculus [2] = assay: Tested for the ability to protect against subcutaneous pentylenetetrazole seizure test; format: functional; conditions: sc
How it was run: (§2)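 Male Swiss Webster mice (20–25 g) were dosed ip (10 mL/kg; saline or 1% CMC suspension), with ≥3 groups of 4–8 mice. At 0.5 h, pentylenetetrazole 85 mg/kg was given sc into the neck fold, and mice were watched for 30 min. Protection meant absence of clonic spasms lasting ≥5 s. ED50 is in mg/kg; doses went up to 300 mg/kg.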

Mus musculus [3] = assay: Anticonvulsant activity of the substance upon subcutaneous administration in pentylenetetrazole seizure test in mice; format: functional; conditions: ip, in the assay text read “upon intraperitoneal administration” for “upon subcutaneous administration”
How it was run: (§3)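 Phase II quantification in mice was run by the NIH ADD Program. Compounds were given ip, and ED50 (mg/kg) was read at the time of peak effect. The protective index is TD50 (rotorod ataxia) divided by ED50 in the MES or scMET test.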

[4] = Protective index is the ratio between TD50 and ED50 values in subcutaneous pentylenetetrazole seizure test (scMET); format: functional; how it was run: as §3
[5] = Protective index is the ratio between TD50 and ED50 values in maximal electroshock seizure test (MES); format: functional; how it was run: as §3
[6] = Tested for median toxic dose in rotarod ataxia test for neurological toxicity in mice; format: organism-based; conditions: mouse, in vivo
How it was run: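 Neurotoxicity was measured in mice by the NIH ADD Program using the rotorod ataxia test. Drug was given ip, and the median toxic dose (mg/kg) was measured at the time of peak deficit.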

Mus musculus [7] = assay: Intraperitoneal anticonvulsant activity in the maximal electroshock seizure test expressed as median effective dose in phase II trial in mice; conditions: ip
Mus musculus [8] = assay: Tested for the ability to protect against maximal electroshock seizure test; NA= Not active up to 300 mg/kg; format: functional, organism-based; set-up: dose 300 mg/kg; how it was run: as §1
Mus musculus [9] = assay: Anticonvulsant activity in the in the subcutaneous pentylenetetrazole seizure test in the mice; format: functional; conditions: sc; how it was run: as §3
Mus musculus [10] = assay: Tested for the ability to protect against subcutaneous pentylenetetrazole seizure test; NA= Not active up to 300 mg/kg; format: functional, organism-based; set-up: dose 300 mg/kg; how it was run: as §2
Mus musculus [11] = assay: Tested for the ability to protect against subcutaneous pentylenetetrazole seizure test; Activity at 300 mg/kg but ED50 cannot be estimated; format: functional, organism-based; set-up: dose 300 mg/kg; how it was run: as §2
Mus musculus [12] = assay: Tested for the ability to protect against subcutaneous pentylenetetrazole seizure test; Activity at 300 mg/kg but ED50 can not be estimated; format: functional, organism-based; set-up: dose 300 mg/kg; how it was run: as §2
Mus musculus [13] = assay: Anticonvulsant activity of the substance upon subcutaneous administration in pentylenetetrazole seizure test in mice; NA= Not active; format: functional, organism-based
Mus musculus [14] = assay: Tested for the ability to protect against maximal electroshock seizure test; Activity at 300 mg/kg, but ED50 cannot be estimated; format: functional, organism-based; set-up: dose 300 mg/kg; how it was run: as §1
Mus musculus [15] = assay: Tested for the ability to protect against subcutaneous pentylenetetrazole seizure test; Previously tested; format: functional; conditions: sc

For CCC[C@H]1C(=O)N=C(N)N1C(=O)OCc1ccccc1, which ED50 (Mus musculus [1]) is on record?
Its ED50 is 53.3 mg/kg.

And the ED50 (Mus musculus [2])?
Its ED50 is 141 mg/kg.

What about the ED50 (Mus musculus [3]) of the same molecule?
The ED50 was 141 mg/kg.

What about the PI [4] of the same molecule?
Its PI is 1.3.

What about the PI [5] of the same molecule?
The PI was 2.3.

What about the TD50 [6] of the same molecule?
The TD50 was 188 mg/kg.

What about the ED50 (Mus musculus [7]) of the same molecule?
Its ED50 is 80.2 mg/kg.

Which ED50 (Mus musculus [1]) does the source give for C=CC[C@H]1C(=O)N=C(N)N1C(=O)OCc1ccccc1 here?
Its ED50 is 53.3 mg/kg.

What about the ED50 (Mus musculus [2]) of the same molecule?
Its ED50 is 193 mg/kg.

With CCC[C@@H]1C(=O)N=C(N)N1C(=O)OCc1ccccc1 as the molecule, how does the ED50 (Mus musculus [8]) read?
The ED50 was “inactive”.

What about the ED50 (Mus musculus [2]) of the same molecule?
Its ED50 is 374 mg/kg.

Which ED50 (Mus musculus [1]) does the source give for CC[C@H]1C(=O)N=C(N)N1C(=O)OCc1ccccc1 here?
Its ED50 is 69.2 mg/kg.

What about the ED50 (Mus musculus [2]) of the same molecule?
Its ED50 is 223 mg/kg.

What about the ED50 (Mus musculus [9]) of the same molecule?
The ED50 was under 500 mg/kg.

What about the TD50 [6] of the same molecule?
The TD50 was under 500 mg/kg.

And the ED50 (Mus musculus [7])?
Its ED50 is 99.5 mg/kg.

What does the source list for CC1(C)C(=O)N=C(N)N1C(=O)OCc1ccccc1?
ED50 (Mus musculus [1]): 228 mg/kg; ED50 (Mus musculus [10]): inactive

With NC1=NC(=O)[C@H](Cc2c[nH]c3ccccc23)N1C(=O)OCc1ccccc1 as the molecule, how does the ED50 (Mus musculus [8]) read?
The ED50 was “inactive”.

What about the ED50 (Mus musculus [11]) of the same molecule?
Its ED50 is “Activity”.

Which ED50 (Mus musculus [1]) does the source give for CC(C)[C@H]1C(=O)N=C(N)N1C(=O)OCc1ccccc1 here?
Its ED50 is 51.9 mg/kg.

And the ED50 (Mus musculus [12])?
Its ED50 is “Activity”.

Which results are given for CCCC[C@H]1C(=O)N=C(N)N1C(=O)OCc1ccccc1?
ED50 (Mus musculus [1]): > 1000 mg/kg; ED50 (Mus musculus [12]): Activity

For NC(=O)CC[C@H]1C(=O)N=C(N)N1C(=O)OCc1ccccc1, which ED50 (Mus musculus [8]) is on record?
Its ED50 is “inactive”.

What about the ED50 (Mus musculus [10]) of the same molecule?
The ED50 was “inactive”.

Which ED50 (Mus musculus [13]) does the source give for O=C1NC(=O)C(c2ccccc2)(c2ccccc2)N1 here?
Its ED50 is “inactive”.

With NC1=NC(=O)CN1C(=O)OCc1ccccc1 as the molecule, how does the ED50 (Mus musculus [14]) read?
The ED50 was “Activity”.

What about the ED50 (Mus musculus [10]) of the same molecule?
Its ED50 is “inactive”.

For NC1=NC(=O)[C@H](Cc2ccccc2)N1C(=O)OCc1ccccc1, which ED50 (Mus musculus [8]) is on record?
Its ED50 is “inactive”.

And the ED50 (Mus musculus [15])?
The ED50 was over 1000 mg/kg.

For CCC(C)[C@H]1C(=O)N=C(N)N1C(=O)OCc1ccccc1 (stereo partly drawn), which ED50 (Mus musculus [1]) is on record?
Its ED50 is 74.4 mg/kg.

And the ED50 (Mus musculus [2])?
Its ED50 is 176 mg/kg.

With C[C@H]1C(=O)N=C(N)N1C(=O)OCc1ccccc1 as the molecule, how does the ED50 (Mus musculus [1]) read?
The ED50 was 171 mg/kg.

And the ED50 (Mus musculus [10])?
The ED50 was “inactive”.

Which ED50 (Mus musculus [8]) does the source give for NC1=NC(=O)[C@H](CSCc2ccccc2)N1C(=O)OCc1ccccc1 here?
Its ED50 is “inactive”.

What about the ED50 (Mus musculus [10]) of the same molecule?
Its ED50 is “inactive”.

Which results are given for CC(C)C[C@H]1C(=O)N=C(N)N1C(=O)OCc1ccccc1?
ED50 (Mus musculus [15]): 141 mg/kg; PI [4]: 2.5; PI [5]: 3.5; ED50 (Mus musculus [7]): 98.6 mg/kg

Which ED50 (Mus musculus [8]) does the source give for CSCC[C@H]1C(=O)N=C(N)N1C(=O)OCc1ccccc1 here?
Its ED50 is “inactive”.

What about the ED50 (Mus musculus [10]) of the same molecule?
The ED50 was “inactive”.
